{"data": "Results pooled from the literature", "note": "Protocols differ between the studies behind these lines."}
{"Structure (SMILES)": "CCc1cc(OC)c2nccc(N3CCc4c(cc(Cn5ccnc5)cc4-c4cn(C)nc4C(F)(F)F)C3=O)c2c1", "species": "male CD-1 mouse", "sample": "plasma", "route": "oral", "dose": "150 mg/kg", "AUC(0-inf)": "225000 ng·h/mL"}
{"Structure (SMILES)": "COc1ccc2nc(-c3ccccn3)c(N(C)c3ccc(F)cc3)n2c1", "species": "male CD-1 mouse", "sample": "plasma", "route": "oral", "dose": "50 mg/kg", "setting": "fasted", "AUC(0-inf)": "969 ng·h/mL"}
{"Structure (SMILES)": "COc1cc(C(=O)N2CCC(N3CCN(C)CC3)CC2)ccc1Nc1ncc2c(n1)N(C)c1ccccc1C(=O)N2C", "species": "mouse", "sample": "plasma", "route": "intravenous", "dose": "1 mg/kg", "AUC(0-inf)": "2970 ng·h/mL"}
{"Structure (SMILES)": "CNC(=O)c1cc(OC)cc2c(N3CCc4c(cc(Cn5ccnc5)cc4-c4cn(C)nc4C(F)(F)F)C3=O)ccnc12", "species": "male CD-1 mouse", "sample": "plasma", "route": "oral", "dose": "50 mg/kg", "AUC(0-inf)": "145000 ng·h/mL"}
{"Structure (SMILES)": "Cc1ccc(NC(=O)c2ccc(CN3CCN(C)CC3)cc2)cc1Nc1nccc(-c2cncc(-c3oncc3C)c2)n1", "species": "male C57BL/6 mouse", "sample": "plasma", "route": "oral", "dose": "100 mg/kg/day", "AUC(0-inf)": "38000 ng·h/mL"}
{"Structure (SMILES)": "COc1cc2c(Nc3ccc(Cl)c(Cl)c3F)ncnc2cc1OC[C@@H]1C[C@@H]2CN(C)C[C@@H]2C1", "species": "FVB mouse", "sample": "brain", "route": "oral", "dose": "70 mg/kg", "setting": "single dose", "AUC(0-inf)": "158000 ng·h/mL"}
{"Structure (SMILES)": "CN1C(=O)c2ccccc2[S@+]([O-])c2ccc(C(=O)NCCc3cccs3)cc21", "species": "male C57BL/6 mouse", "sample": "brain", "route": "intraperitoneal", "dose": "30 mg/kg", "setting": "single dose", "AUC(0-inf)": "1430 ng·h/mL"}
{"Structure (SMILES)": "CN1CCN(C(=O)CN[C@@H]2C[C@H]2c2ccc(OCc3ccccc3)cc2)CC1", "species": "mouse", "sample": "plasma", "route": "intraperitoneal", "dose": "10 mg/kg", "AUC(0-inf)": "1720 ng·h/mL"}
{"Structure (SMILES)": "CC(C)(Nc1nc(-c2ccccn2)nc2ccccc12)c1ccccn1", "species": "female BALB/c mouse", "sample": "plasma", "route": "intravenous", "dose": "1 mg/kg", "AUC(0-inf)": "1460 ng·h/mL"}
{"Structure (SMILES)": "Cc1cc(NC(=O)c2cccc3cc(-c4cccc5[nH]nc(N)c45)ccc23)ccc1F", "species": "male CD-1 mouse", "sample": "plasma", "route": "oral", "dose": "10 mg/kg", "AUC(0-inf)": "4940 ng·h/mL"}
{"Structure (SMILES)": "CCc1cc(C(=O)NC)c2nccc(N3CCc4c(cc(Cn5ccnc5)cc4-c4cn(C)nc4C(F)(F)F)C3=O)c2c1", "species": "male CD-1 mouse", "sample": "plasma", "route": "intravenous", "dose": "3 mg/kg", "AUC(0-inf)": "4180 ng·h/mL"}
{"Structure (SMILES)": "CCNc1nc2c(c(N3CC(=O)Nc4cc(OC)ccc43)n1)CCC2", "species": "female C57BL/6 mouse", "sample": "plasma", "route": "intravenous", "dose": "4 mg/kg", "setting": "single dose", "AUC(0-inf)": "620 ng·h/mL"}
{"Structure (SMILES)": "COc1cc(OC)c2nccc(N3CCc4c(cc(Cn5ccnc5)cc4-c4cn(C)nc4C(F)(F)F)C3=O)c2c1", "species": "male CD-1 mouse", "sample": "plasma", "route": "intravenous", "dose": "3 mg/kg", "AUC(0-inf)": "805 ng·h/mL"}
{"Structure (SMILES)": "Cc1nc(-c2cnc(NC(C)C)n(C)c2=O)ccc1Oc1ccnc(-c2cnn(C)c2)c1", "species": "female mouse", "sample": "plasma", "route": "oral", "dose": "15 mg/kg", "setting": "single dose", "AUC(0-inf)": "127000 ng·h/mL"}
{"Structure (SMILES)": "CC[C@H](C)[C@@H]1NC(=O)[C@@](C)(NC(=O)[C@H](CCCNC(=N)N)NC(=O)[C@H](CC(C)C)NC(=O)[C@@H](NC(=O)[C@H](CCC(N)=O)NC(=O)[C@H](CC(C)C)NC(C)=O)[C@@H](C)O)CCCC=CCCC[C@@](C)(C(=O)N[C@@H](CC(C)C)C(=O)N[C@@H](Cc2ccc3ccccc3c2)C(N)=O)NC(=O)[C@H](CCCNC(=N)N)NC(=O)[C@H](CCC(N)=O)NC1=O", "species": "male BALB/c mouse", "sample": "plasma", "route": "intravenous", "dose": "10 mg/kg", "AUC(0-inf)": "233000 ng·h/mL"}
{"Structure (SMILES)": "Cc1ccc2cncc(N3CCc4c(cc(Cn5ccnc5)cc4-c4cn(C)nc4C(F)(F)F)C3=O)c2c1", "species": "male CD-1 mouse", "sample": "plasma", "route": "oral", "dose": "10 mg/kg", "AUC(0-inf)": "4460 ng·h/mL"}
{"Structure (SMILES)": "Cc1cc(Nc2ccc(S(F)(F)(F)(F)F)cc2)n2ncnc2n1", "species": "male Swiss mouse", "sample": "plasma", "route": "oral", "dose": "100 mg/kg", "setting": "single dose", "AUC(0-inf)": "942 µM·h"}
{"Structure (SMILES)": "COc1nc(-c2cc(C)c(N[C@@H](C)c3ccc(F)cc3)nn2)ccc1-n1cnc(C)c1", "species": "male CD-1 mouse", "sample": "plasma", "route": "intravenous", "dose": "1 mg/kg", "setting": "single dose", "AUC(0-inf)": "4280 ng·h/mL"}
{"Structure (SMILES)": "COc1ccc2nccc(N3CCc4c(cc(Cn5ccnc5)cc4-c4cn(C)nc4C(F)(F)F)C3=O)c2c1", "species": "male CD-1 mouse", "sample": "plasma", "route": "oral", "dose": "10 mg/kg", "AUC(0-inf)": "2100 ng·h/mL"}
{"Structure (SMILES)": "CNCCN(C)c1cc(C#N)cc(CCc2cc(C)cc(N)n2)c1", "species": "male BALB/c mouse", "sample": "plasma", "route": "intravenous", "dose": "2 mg/kg", "AUC(0-inf)": "181 ng·h/mL"}
{"Structure (SMILES)": "COc1nc(-c2cc(C)c(N[C@@H](C)c3cc(F)cc(F)c3)nn2)ccc1-n1cnc(C)c1", "species": "male CD-1 mouse", "sample": "plasma", "route": "intravenous", "dose": "1 mg/kg", "setting": "single dose", "AUC(0-inf)": "2070 ng·h/mL"}
{"Structure (SMILES)": "CC(C)(C)c1ccc(O)c(CN(Cc2cc(C(C)(C)C)ccc2O)C2CCC(NC(N)=O)CC2)c1 (stereo not shown)", "species": "male C57BL/6 mouse", "sample": "plasma", "route": "intraperitoneal", "dose": "10 mg/kg", "setting": "single dose", "AUC(0-inf)": "10800 ng·h/mL"}
